Bioassay records deposited in PubChem by several laboratories.
NTR1 ag: NTR1 (human) agonism. 0.17% of 330,000 active. P30989. activation, % at 20 µM. AID 493036. NTR1-U2OS beta-arrestin-GFP spot imaging, agonist mode;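 active = activation at or above 40% of the spot to cytoplasm intensity ratio, with at least 20 cells analyzed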;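 note: 0% = DMSO without peptide and 100% = 100 nM NTR1 peptide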
Target sequence (P30989 whole entry, looked up): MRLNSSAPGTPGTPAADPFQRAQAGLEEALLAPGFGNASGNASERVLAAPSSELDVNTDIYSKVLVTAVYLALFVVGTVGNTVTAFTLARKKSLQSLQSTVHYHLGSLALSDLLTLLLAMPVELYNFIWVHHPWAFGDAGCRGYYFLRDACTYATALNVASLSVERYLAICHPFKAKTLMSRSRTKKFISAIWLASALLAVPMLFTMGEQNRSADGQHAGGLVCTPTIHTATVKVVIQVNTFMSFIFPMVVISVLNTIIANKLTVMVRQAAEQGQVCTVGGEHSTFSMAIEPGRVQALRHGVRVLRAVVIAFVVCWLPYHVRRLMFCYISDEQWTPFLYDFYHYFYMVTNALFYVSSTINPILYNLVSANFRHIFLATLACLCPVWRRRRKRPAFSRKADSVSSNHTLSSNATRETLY
MC4R antag cAMP: human MC4R antagonism in cAMP assay. P32245. MC4R-expressing cells, MTII-stimulated cAMP, LANCE TR-FRET. inhibition, % at 6.5 µM. 0.48% of 360,000 active. AID 540295;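 active = inhibition above its plate's cutoff, the mean of tested wells on that plate plus 3 SD, cut at about 29% in these data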;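 note: 0% = Melanotan II alone and 100% = Melanotan II plus saturating MCL0020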
Target sequence (P32245 whole entry, looked up): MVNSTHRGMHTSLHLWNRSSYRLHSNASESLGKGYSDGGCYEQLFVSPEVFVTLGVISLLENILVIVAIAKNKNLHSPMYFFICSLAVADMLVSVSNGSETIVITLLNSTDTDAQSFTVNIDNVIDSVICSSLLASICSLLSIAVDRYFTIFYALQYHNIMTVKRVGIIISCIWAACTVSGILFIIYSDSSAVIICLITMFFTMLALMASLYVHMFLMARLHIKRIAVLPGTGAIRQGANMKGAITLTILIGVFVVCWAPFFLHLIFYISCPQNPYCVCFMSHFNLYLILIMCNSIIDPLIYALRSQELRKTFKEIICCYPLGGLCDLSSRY
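Assay system: U2OS-MC4R stable cell line; Also added: Melanotan II; Technique: Eu-cAMP/anti-cAMP TR-FRET, emission 671 nm; Times: 30-min compound, 1-h challenge, 1-h detection, room temperature.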
NOD2 RIPK2 PPI: blocks binding of human NOD2 to RIPK2. O43353. CHO BLA complementation NOD2-RIPK2, CCF4 ratio. inhibition, % at 4.98 µM. 0.38% of 360,000 active. AID 624267; in the data active = inhibition above about 21%;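 note: 0% = vehicle only and 100% = reference blocker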
TLR9-MyD88 inh: inhibitors of human TLR9-MyD88 binding. Q9NR96+Q99836. CHO BLA complementation TLR9-MyD88, CCF4 FRET ratio. inhibition, % at 4.98 µM. 0.21% of 340,000 active. AID 504734;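 active = inhibition above the mean over all tested compounds plus 3 SD, cut at about 21% in these data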;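 note: 0% = DMSO only wells and 100% = clavulanate BLA inhibitor control wells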
MC4R barr agon: human MC4R agonism via beta-arrestin. P32245. U2OS MC4R beta-arrestin complementation, luminescence; percent of melanotan II response, DMSO zero. activation, % at 8.9 µM. 0.98% of 360,000 active. AID 540308;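 active = activation above a per-plate cutoff, the mean activation of sample wells on that plate plus 3 SD, cut at about 8% in these data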
TLR4 MyD88 comp: TLR4-MyD88 interaction inhibition in cells | HeLa CL3-4 TLR4/MyD88 BLA complementation, FRET ratio | inhibition, % at 8.4 µM | 0.18% of 200,000 active | O00206+Q99836 | AID 861; in the data active = inhibition above about 25%;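 note: 0% = vehicle and 100% = reference inhibitor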
U2OS cAMP counter: U2OS forskolin cAMP inhibition counter-screen | parental U2OS, LANCE TR-FRET | inhibition, % at 6.5 µM | shares compounds with MC4R antag cAMP | 26% of 1,600 active;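 active = mean inhibition over triplicates above the low-control well mean plus 3 SD, set per campaign, cut at about 13% in these data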;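 note: signal is single emission at 671 nm which falls as cellular cAMP rises; 0% = forskolin-stimulated wells and 100% = buffer without forskolin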
MC4R cAMP antag: human MC4R cAMP antagonism confirmation; shares compounds with MC4R antag cAMP; MC4R-expressing cells, MTII-stimulated cAMP, TR-FRET; inhibition, % at 6.5 µM; 27% of 1,600 active; AID 602195; in the data active = inhibition above about 29%;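 note: 0% = agonist stimulated wells alone and 100% = agonist stimulated wells plus saturating reference antagonist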
Active calls of the source: *; nt = no result given. Only some compounds are listed: those with a hit (about 1.9% of all), similar ones and a draw of the others.

SMILES	NTR1 ag	MC4R antag cAMP	NOD2 RIPK2 PPI	TLR9-MyD88 inh	MC4R barr agon	TLR4 MyD88 comp	U2OS cAMP counter	MC4R cAMP antag
Cc1cc(C)c(C(=O)c2cccs2)c(C)c1	nt	5.1	-1.4	-9.7	-1.0	nt	nt	nt
O=C(O)c1cc(NC(=O)c2ccc(Cl)c([N+](=O)[O-])c2)cc(C(=O)O)c1	1.6	5.0	2.4	-16.9	-3.4	8.7	nt	nt
Cc1ccc(S(=O)(=O)N2C[C@H]3[C@H]4C(=O)N(Cc5ccccc5)C(=O)[C@H]4CC(=O)[C@H]3[C@@H]2c2cccc3ccccc23)cc1	nt	nt	3.1	nt	nt	nt	nt	nt
COc1ccc(-c2sc3cc(OC)ccc3c2-c2ccc(OCCN3CCCCC3)cc2)cc1	nt	nt	4.2	nt	nt	nt	nt	nt
CC(C)Cc1nc2oc3c(Cl)ncnc3c2c2c1CCCC2	34.2	46.2*	0.6	-3.6	-1.8	nt	13.9*	31.8*
Cc1ccccc1N=C(c1ccccc1)C1C(=O)c2ccccc2C1=O	nt	nt	2.3	nt	nt	nt	nt	nt
CC(=O)Nc1ccc(OCC(O)Cn2c(CO)nc3ccccc32)cc1 (stereo not drawn)	1.1	31.5*	-4.5	-1.1	-0.3	-5.6	-0.4	8.3
Cc1ccc(COc2ccc(/C=N/NC(=O)c3nnn(-c4nonc4N)c3COc3ccc(F)cc3)cc2)cc1	5.3	2.7	9.1	-1.6	-1.9	nt	nt	nt
COC(=O)c1ccc(N2CCN(C)CC2)c(NC(=O)c2sc3ccccc3c2Cl)c1	nt	30.8*	4.9	-7.9	0.6	nt	-1.6	-2.0
CC(=O)CSc1nc(-c2cccs2)c(C#N)c(=O)[nH]1	-0.2	46.1*	-7.6	5.0	0.9	4.2	35.8*	59.7*
CC(c1ccccc1)n1c(SCC(=O)N2CC(=O)Nc3ccccc32)nc2ccccc2c1=O (stereo not drawn)	4.8	32.7*	4.8	3.1	-0.8	0.0	0.0	17.6
CC(C)(C)c1cc(C(c2cccnc2)N2CCN(CCO)CC2)cc(C(C)(C)C)c1O (stereo not drawn)	1.2	28.6*	7.7	7.0	-2.6	8.1	9.6	19.4
O=C(Nc1ccc(O)c(-c2nc3ccccc3s2)c1)c1cc(=O)c2ccccc2o1	-0.9	5.6	-6.6	8.8	0.0	-7.8	nt	nt
COc1ccc(/C=C2\C(=O)ON=C2c2ccccc2)cc1OC	-0.1	31.0*	3.4	-19.0	-0.8	nt	2.3	-4.1
O=C(OCC(=O)N1CCc2ccccc2C1)c1cccnc1Cl	0.0	0.0	1.8	4.8	-2.2	14.4	nt	nt
O=[N+]([O-])c1cc(-c2csc(NCCc3nc4cc(Cl)c(Cl)cc4n3CCCO)n2)ccc1Cl	2.0	33.2*	-7.2	-2.1	-1.6	nt	15.6*	20.2
CCC(=O)Nc1ccc(-c2nnc(-c3ccccc3)o2)cc1	0.3	-2.0	-6.7	-2.9	-1.6	10.1	nt	nt
CCCCCCCC[n+]1cccc(C(=O)N(CC)CC)c1	0.6	7.9	-12.3	3.8	-2.1	0.8	nt	nt
COc1cc([N+](=O)[O-])cc(/C=N/NC(=O)Cn2nc(C)cc2C)c1O	-1.4	1.6	-7.3	2.2	-1.5	nt	nt	nt
CCOC(=O)c1cnc2ccc(OCC)cc2c1NCc1ccccc1	20.4	34.8*	-13.8	-3.7	-0.3	1.2	7.4	21.5
O=C(Cc1ccc(Cl)cc1)c1c[nH]c(C(=O)NCc2cccnc2)c1	-1.0	32.2*	-2.5	3.1	-2.1	-2.8	1.9	1.3
CCN(CC(=O)N1CCN(c2ccccc2)CC1)S(=O)(=O)c1ccc(C)cc1	-0.1	-1.6	1.3	0.8	-0.7	5.4	nt	nt
CCc1cccc(CC)c1NC(=O)CN1C2CCCC1CC(NC(=O)Nc1cccc(OC)c1)C2 (stereo not drawn)	4.6	0.0	-7.6	-4.5	-1.3	0.7	nt	nt
O=C(Nc1cccc([N+](=O)[O-])c1)Nc1cccc([N+](=O)[O-])c1	4.1	34.0*	-10.8	-3.7	1.1	-12.5	11.1	13.6
Cc1ccccc1NC(=S)N(CCN1CCCCC1)Cc1ccco1	0.5	31.3*	-1.6	-6.6	3.5	2.3	1.1	-6.4
SMILES	NTR1 ag	MC4R antag cAMP	NOD2 RIPK2 PPI	TLR9-MyD88 inh	MC4R barr agon	TLR4 MyD88 comp	U2OS cAMP counter	MC4R cAMP antag
COC(=O)c1ccc2c(=O)[nH]c(CCl)nc2c1	0.0	29.5*	-7.7	16.2	-0.9	1.3	5.0	7.0
CC(C)[C@H](CN1CCC[C@H]1CN1C(N)=NC[C@@H]1Cc1ccccc1)N1C[C@@H](Cc2ccccc2)N(CCc2ccc(Cl)c(Cl)c2)C1=N	-0.7	31.1*	-8.1	-3.7	1.4	nt	-5.7	43.1*
COc1ccc(-c2c(Sc3ccccc3)c3cc(-c4ccc5c(c4)OCO5)ccc3n2C)cc1	nt	nt	-2.0	nt	nt	nt	nt	nt
CCCNC(=O)c1ccc(N2CCC3(CC2)CC(c2ccccc2)=NO3)c(NC(=O)c2ccco2)c1	0.4	33.4*	-9.1	5.6	-1.3	nt	5.4	17.0
COC(=O)c1c(C)[nH]c(C(=O)OCc2csc(CC(=O)Nc3ccccc3C)n2)c1C	1.1	-0.2	-6.2	-14.7	-1.3	nt	nt	nt
CC(=O)NC(CC(=O)OCC(=O)c1c(N)n(C)c(=O)n(C)c1=O)c1ccccc1 (stereo not drawn)	1.2	30.0*	-6.5	-3.7	-2.4	4.8	6.6	5.1
CCCN(CCC)Cc1c(C(=O)N/N=C/c2ccncc2)nnn1-c1nonc1N	1.1	9.2	0.1	2.0	-2.2	nt	nt	nt
CC(NC(=O)c1ccco1)C(=O)OCc1cccc(C(F)(F)F)c1 (stereo not drawn)	0.4	11.8	9.4	-3.2	-3.2	nt	nt	nt
Cc1cccc(C)c1OCc1cc(C(=O)N(Cc2c(C)nn(C)c2C)C2CC2)no1	0.6	2.1	3.5	0.7	-2.6	nt	nt	nt
CCOC(=O)N1CCC(N2CCCC(CO)(Cc3ccccc3C)C2)CC1 (stereo not drawn)	-1.9	5.4	-1.7	7.2	-2.4	-4.7	nt	nt
CCOc1ccc(NC(=O)CNC(=O)c2nn(-c3ccc(OC)c(OC)c3)c(=O)c3ccccc23)cc1	-2.1	37.7*	0.6	-6.4	1.0	nt	12.6	18.6
CCOC(=O)C1=C(C)C2C3C(=O)N(c4ccccc4C)C(=O)C3C1(C)C1C(=O)N(c3ccccc3C)C(=O)C21 (stereo not drawn)	0.3	31.4*	-7.9	5.6	-0.7	-1.6	0.3	-12.8
COCCNC(=O)CCc1c(C)nc2nc(-c3cc(OC)cc(OC)c3)nn2c1C	-0.4	29.2*	-9.4	2.1	0.0	-0.8	0.8	-16.7
CC(=O)Nc1cccc(Oc2cc(C#N)c(C#N)cc2N2CCCCCC2)c1	5.2	33.1*	-2.4	0.8	-0.1	-2.3	1.6	10.3
CC1(c2nc3ccccc3[nH]2)CCC(=O)N1Cc1cccs1 (stereo not drawn)	nt	nt	7.7	nt	nt	nt	nt	nt
COCC(C)n1c(SCC(=O)N2CC(=O)Nc3ccccc32)nc2ccccc2c1=O (stereo not drawn)	-1.9	12.1	-3.8	-7.1	0.1	nt	nt	nt
Cc1cccc(C)c1NC(=O)C1(C)CSCC(=O)N1CCCn1ccnc1 (stereo not drawn)	nt	nt	-6.5	nt	nt	nt	nt	nt
